≈ marks a conversion by molar mass, not a printed value. Calls of active or inactive are those of the source. The calls are words filed in the database; no cut-off is given here. Numbered stars: 1 amine (or outer) side, 2 acyl side, 3 side chain; on linkers, the order of the positions; unused ones are H or OH. Square brackets hold non-standard residues; d marks the D form. Side chains are listed from the residue outwards. Peptide text beside a SMILES is read from it. * marks the point of attachment. dPhe(4-NHCONH2) = NC(=O)Nc1ccc(C[C@@H](N)C(=O)O)cc1; Dihydroorotyl(S) = O=C1C[C@@H](C(=O)*)NC(=O)N1; dPhe(4-NH2) = Nc1ccc(C[C@@H](N)C(=O)O)cc1; dPhe(4-Cl) = N[C@H](Cc1ccc(Cl)cc1)C(=O)O; Phe(4-NH2) = Nc1ccc(C[C@H](N)C(=O)O)cc1; d2Nal = N[C@H](Cc1ccc2ccccc2c1)C(=O)O; Lys(iPr) = CC(C)NCCCC[C@H](N)C(=O)O; NHCH2CH2OCH2CH2OEt = CCOCCOCCN*; d3Pal = N[C@H](Cc1cccnc1)C(=O)O; Methoxycarbamoyl = CONC(=O)*; CO = O=C([*:1])[*:2]
Experiments:
Rattus norvegicus [1] = test: Antiovulatory activity in rat at 2 ug, sc; format: functional, organism-based
Procedure, shortened: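 Cycling rats (250-300 g) given peptide 2 μg in 200 μL saline or 5% DMSO in saline sc at noon on proestrus; scored as number of rats ovulating over total treated (8 per group).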

[2] = tested on: Mast cell (Rattus norvegicus); test: Histamine release in mast cells by ELISA
[3] = biological target: T1, Gonadotropin-releasing hormone receptor (Homo sapiens, UniProt P30968); test: Antagonist activity at human GnRH receptor expressed in HEK293 cells as inhibition of GnRH-induced LH secretion by reporter gene assay; format: functional, cell-based
T1 sequence (P30968 whole entry): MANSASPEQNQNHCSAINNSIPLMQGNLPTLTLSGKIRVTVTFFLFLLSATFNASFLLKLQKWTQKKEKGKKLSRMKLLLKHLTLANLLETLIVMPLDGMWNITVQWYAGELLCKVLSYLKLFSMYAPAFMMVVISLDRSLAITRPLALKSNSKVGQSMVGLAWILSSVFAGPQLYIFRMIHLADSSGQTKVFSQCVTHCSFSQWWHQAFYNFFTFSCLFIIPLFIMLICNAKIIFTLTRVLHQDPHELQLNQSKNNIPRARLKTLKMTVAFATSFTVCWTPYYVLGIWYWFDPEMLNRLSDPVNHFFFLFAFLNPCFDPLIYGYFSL
Procedure, shortened: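 HEK293 cells stably expressing cloned human GnRH receptor plus luciferase reporter under LH alpha subunit promoter; plated 5 × 10^4 cells/well, overnight 37 °C. Compounds in 1% DMSO, 11 half-log concentrations in duplicate, 10 min preincubation, then GnRH 1 nM final, ≥5 h at 37 °C; luminescence read. Percent of control fitted to IC50; geometric mean of ≥2 independent experiments.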

Rattus norvegicus [4] = test: Inhibition of GnRH-induced LH secretion in Sprague-Dawley rat at 50 ug, sc for 72 hrs; format: functional
Procedure, shortened: (§1)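 Male rats castrated ten days earlier (≥5 per group) injected sc with 50 μg peptide in 50 μL 5% mannitol (0.6% DMSO in the stock); vehicle controls run alongside. Tail-tip blood taken pre-dose and at 3, 72, 96, 120, 144, 168 and sometimes 192 h; plasma LH by RIA, all samples of one experiment in the same assay; >80% inhibition scored.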

Rattus norvegicus [5] = test: Inhibition of GnRH-induced LH secretion in Sprague-Dawley rat at 50 ug, sc for 120 hrs; format: functional; procedure, shortened: as §1
Rattus norvegicus [6] = test: Inhibition of GnRH-induced LH secretion in Sprague-Dawley rat at 50 ug, sc for 3 hrs; format: functional; procedure, shortened: as §1
Rattus norvegicus [7] = test: Inhibition of GnRH-induced LH secretion in Sprague-Dawley rat at 50 ug, sc for 96 hrs; format: functional; procedure, shortened: as §1

SMILES	Activity (Rattus norvegicus [1])	EC50 [2]	IC50 [3]	Inhibition (Rattus norvegicus [4])	Inhibition (Rattus norvegicus [5])	Inhibition (Rattus norvegicus [6])	Inhibition (Rattus norvegicus [7])
CC(=O)Nc1ccc(C[C@H](NC(=O)[C@H](CO)NC(=O)[C@@H](Cc2cccnc2)NC(=O)[C@@H](Cc2ccc(Cl)cc2)NC(=O)[C@@H](Cc2ccc3ccccc3c2)NC(C)=O)C(=O)N[C@H](Cc2ccc(NC(C)=O)cc2)C(=O)N[C@@H](CC(C)C)C(=O)N[C@@H](CCCCNC(C)C)C(=O)N2CCC[C@H]2C(=O)N[C@H](C)C(N)=O)cc1 [ACYLINE]	Active	461 µg/mL (≈ 301 µM)					
CONC(=O)Nc1ccc(C[C@H](NC(=O)[C@H](CO)NC(=O)[C@@H](Cc2cccnc2)NC(=O)[C@@H](Cc2ccc(Cl)cc2)NC(=O)[C@@H](Cc2ccc3ccccc3c2)NC(C)=O)C(=O)N[C@H](Cc2ccc(NC(N)=O)cc2)C(=O)N[C@@H](CC(C)C)C(=O)N[C@@H](CCCCNC(C)C)C(=O)N2CCC[C@H]2C(=O)N[C@H](C)C(N)=O)cc1 (Ac-[d2Nal][dPhe(4-Cl)][d3Pal]S[Phe(4-NH2)](Methoxycarbamoyl)[dPhe(4-NHCONH2)]L[Lys(iPr)]P[dA]-NH2)			0.6 nM	>80%			
CCOCCOCCNC(=O)N[C@H](Cc1ccc2ccccc2c1)C(=O)N[C@H](Cc1ccc(Cl)cc1)C(=O)N[C@H](Cc1cccnc1)C(=O)N[C@@H](CO)C(=O)N[C@@H](Cc1ccc(NC(=O)NOC)cc1)C(=O)N[C@H](Cc1ccc(NC(N)=O)cc1)C(=O)N[C@@H](CC(C)C)C(=O)N[C@@H](CCCCNC(C)C)C(=O)N1CCC[C@H]1C(=O)N[C@H](C)C(N)=O	Active	50.6 µg/mL (≈ 30.1 µM)	2.98 nM				
CONC(=O)Nc1ccc(C[C@@H](NC(=O)[C@H](Cc2ccc(NC(=O)NOC)cc2)N(C)C(=O)[C@H](CO)NC(=O)[C@@H](Cc2cccnc2)NC(=O)[C@@H](Cc2ccc(Cl)cc2)NC(=O)[C@@H](Cc2ccc3ccccc3c2)NC(C)=O)C(=O)N[C@@H](CC(C)C)C(=O)N[C@@H](CCCCNC(C)C)C(=O)N2CCC[C@H]2C(=O)N[C@H](C)C(N)=O)cc1	Active	43.1 µg/mL (≈ 26.8 µM)	0.7 nM				
CCOCCOCCNC(=O)Nc1ccc(C[C@H](NC(=O)[C@H](CO)NC(=O)[C@@H](Cc2cccnc2)NC(=O)[C@@H](Cc2ccc(Cl)cc2)NC(=O)[C@@H](Cc2ccc3ccccc3c2)NC(=O)NCCOCCOCC)C(=O)N[C@H](Cc2ccc(NC(N)=O)cc2)C(=O)N[C@@H](CC(C)C)C(=O)N[C@@H](CCCCNC(C)C)C(=O)N2CCC[C@H]2C(=O)N[C@H](C)C(N)=O)cc1	Active	> 1000 µg/mL	1.12 nM				
CONC(=O)Nc1ccc(C[C@H](NC(=O)[C@H](CO)NC(=O)[C@@H](Cc2cccnc2)NC(=O)[C@@H](Cc2ccc(Cl)cc2)NC(=O)[C@@H](Cc2ccc3ccccc3c2)NC(C)=O)C(=O)N[C@H](Cc2ccc(NC(=O)NOC)cc2)C(=O)N[C@@H](CC(C)C)C(=O)N[C@@H](CCCCNC(C)C)C(=O)N2CCC[C@H]2C(=O)N[C@H](C)C(N)=O)cc1	Active	46 µg/mL (≈ 28.8 µM)	0.91 nM				
CCOCCOCCNC(=O)Nc1ccc(C[C@H](NC(=O)[C@H](CO)NC(=O)[C@@H](Cc2cccnc2)NC(=O)[C@@H](Cc2ccc(Cl)cc2)NC(=O)[C@@H](Cc2ccc3ccccc3c2)NC(C)=O)C(=O)N[C@H](Cc2ccc(NC(N)=O)cc2)C(=O)N[C@@H](CC(C)C)C(=O)N[C@@H](CCCCNC(C)C)C(=O)N2CCC[C@H]2C(=O)N[C@H](C)C(N)=O)cc1 (Ac-[d2Nal][dPhe(4-Cl)][d3Pal]S[Phe(4-NH2)]([CO-NHCH2CH2OCH2CH2OEt])[dPhe(4-NHCONH2)]L[Lys(iPr)]P[dA]-NH2)	Active	910 µg/mL (≈ 551 µM)					
CC(=O)N[C@H](Cc1ccc2ccccc2c1)C(=O)N[C@H](Cc1ccc(Cl)cc1)C(=O)N[C@H](Cc1cccnc1)C(=O)N[C@@H](CO)C(=O)N[C@@H](Cc1ccc(NC(=O)[C@@H]2CC(=O)NC(=O)N2)cc1)C(=O)N[C@H](Cc1ccc(NC(N)=O)cc1)C(=O)N[C@@H](CC(C)C)C(=O)N[C@@H](CCCCNC(C)C)C(=O)N1CCC[C@H]1C(=O)N[C@H](C)C(N)=O [DEGARELIX] (Ac-[d2Nal][dPhe(4-Cl)][d3Pal]S[Phe(4-NH2)](Dihydroorotyl(S))[dPhe(4-NHCONH2)]L[Lys(iPr)]P[dA]-NH2)	Active	> 1000 µg/mL			>80%		
CCOCCOCCNC(=O)N[C@H](Cc1ccc2ccccc2c1)C(=O)N[C@H](Cc1ccc(Cl)cc1)C(=O)N[C@H](Cc1cccnc1)C(=O)N[C@@H](CO)C(=O)N[C@@H](Cc1ccc(NC(=O)[C@@H]2CC(=O)NC(=O)N2)cc1)C(=O)N[C@H](Cc1ccc(NC(=O)NOC)cc1)C(=O)N[C@@H](CC(C)C)C(=O)N[C@@H](CCCCNC(C)C)C(=O)N1CCC[C@H]1C(=O)N[C@H](C)C(N)=O ({NHCH2CH2OCH2CH2OEt-CO}-[d2Nal][dPhe(4-Cl)][d3Pal]S[Phe(4-NH2)](Dihydroorotyl(S))[dPhe(4-NH2)](Methoxycarbamoyl)L[Lys(iPr)]P[dA]-NH2)			1.61 nM			>80%	
CONC(=O)Nc1ccc(C[C@@H](NC(=O)[C@H](Cc2ccc(NC(=O)[C@@H]3CC(=O)NC(=O)N3)cc2)NC(=O)[C@H](CO)NC(=O)[C@@H](Cc2cccnc2)NC(=O)[C@@H](Cc2ccc(Cl)cc2)NC(=O)[C@@H](Cc2ccc3ccccc3c2)NC(C)=O)C(=O)N[C@@H](CC(C)C)C(=O)N[C@@H](CCCCNC(C)C)C(=O)N2CCC[C@H]2C(=O)N[C@H](C)C(N)=O)cc1 (Ac-[d2Nal][dPhe(4-Cl)][d3Pal]S[Phe(4-NH2)](Dihydroorotyl(S))[dPhe(4-NH2)](Methoxycarbamoyl)L[Lys(iPr)]P[dA]-NH2)			0.51 nM				>80%

Source: ChEMBL document CHEMBL1148636, “Novel analogues of degarelix incorporating hydroxy-, methoxy-, and pegylated-urea moieties at positions 3, 5, 6 and the N-terminus. Part III” (J Med Chem, 2006)
